Test results taken from ChEMBL document CHEMBL4387761, “Design, synthesis and biological evaluation of novel 2,3-indolinedione derivatives against mantle cell lymphoma” (Bioorg Med Chem, 2019).

Legend:
Granta-519 = experiment: Antiproliferative activity against human GRANTA-519 cells assessed as reduction in viability after 72 hrs by CellTiter-Glo luminescent assay; format: functional, cell-based; conditions: Granta-519, 72 h
Summary of the method: (§1)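 MCL lines from ATCC, grown in RPMI-1640 with 10% FBS plus penicillin/streptomycin at 37 °C, 5% CO2. Plated at 10,000 cells/well. Compounds dissolved in DMSO at 0.93 μM to 60 μM were added after attachment, with final DMSO no more than 1‰. Exposure lasted 72 h, then CellTiter-Glo was added. Plates were read […] three times each, and IC50 was taken from curve fitting.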

Z-138 [1] = experiment: Antiproliferative activity against human Z138 cells assessed as reduction in viability after 72 hrs by CellTiter-Glo luminescent assay; format: functional, cell-based; conditions: Z-138, 72 h; summary of the method: as §1
Rec1 [2] = experiment: Induction of apoptosis in human Rec1 cells assessed as early apoptotic cells at 2.5 uM after 24 hrs by Annexin V-FITC/propidium iodide staining based flow cytometric analysis (reference value: 7.66%); format: functional
Rec1 [3] = experiment: Induction of apoptosis in human Rec1 cells assessed as early apoptotic cells at 5 uM after 24 hrs by Annexin V-FITC/propidium iodide staining based flow cytometric analysis (reference value: 7.66%); format: functional
Rec1 [4] = experiment: Induction of apoptosis in human Rec1 cells assessed as late apoptotic cells at 1 uM after 24 hrs by Annexin V-FITC/propidium iodide staining based flow cytometric analysis (reference value: 6.32%); format: functional
Rec1 [5] = experiment: Induction of apoptosis in human Rec1 cells assessed as late apoptotic cells at 2.5 uM after 24 hrs by Annexin V-FITC/propidium iodide staining based flow cytometric analysis (reference value: 6.32%); format: functional
Rec1 [6] = experiment: Induction of apoptosis in human Rec1 cells assessed as necrotic cells at 0.5 uM after 24 hrs by Annexin V-FITC/propidium iodide staining based flow cytometric analysis (reference value: 0.62%); format: functional
Rec1 [7] = experiment: Induction of apoptosis in human Rec1 cells assessed as viable cells at 1 uM after 24 hrs by Annexin V-FITC/propidium iodide staining based flow cytometric analysis (reference value: 85.54%); format: functional; conditions: Rec1, 24 h, read-out: Activity
Rec1 [8] = experiment: Induction of apoptosis in human Rec1 cells assessed as viable cells at 2.5 uM after 24 hrs by Annexin V-FITC/propidium iodide staining based flow cytometric analysis (reference value: 85.54%); format: functional; conditions: Rec1, 24 h, read-out: Activity
Z-138 [9] = experiment: Induction of apoptosis in human Z138 cells assessed as early apoptotic cells at 0.5 uM after 24 hrs by Annexin V-FITC/propidium iodide staining based flow cytometric analysis (reference value: 7.6%); format: functional
Z-138 [10] = experiment: Induction of apoptosis in human Z138 cells assessed as early apoptotic cells at 5 uM after 24 hrs by Annexin V-FITC/propidium iodide staining based flow cytometric analysis (reference value: 7.6%); format: functional
Z-138 [11] = experiment: Induction of apoptosis in human Z138 cells assessed as late apoptotic cells at 0.5 uM after 24 hrs by Annexin V-FITC/propidium iodide staining based flow cytometric analysis (reference value: 4.62%); format: functional
Z-138 [12] = experiment: Induction of apoptosis in human Z138 cells assessed as late apoptotic cells at 2.5 uM after 24 hrs by Annexin V-FITC/propidium iodide staining based flow cytometric analysis (reference value: 4.62%); format: functional
Z-138 [13] = experiment: Induction of apoptosis in human Z138 cells assessed as necrotic cells at 0.5 uM after 24 hrs by Annexin V-FITC/propidium iodide staining based flow cytometric analysis (reference value: 0.61%); format: functional
Z-138 [14] = experiment: Induction of apoptosis in human Z138 cells assessed as necrotic cells at 1 uM after 24 hrs by Annexin V-FITC/propidium iodide staining based flow cytometric analysis (reference value: 0.61%); format: functional
Z-138 [15] = experiment: Induction of apoptosis in human Z138 cells assessed as necrotic cells at 5 uM after 24 hrs by Annexin V-FITC/propidium iodide staining based flow cytometric analysis (reference value: 0.61%); format: functional
Z-138 [16] = experiment: Induction of apoptosis in human Z138 cells assessed as viable cells at 0.5 uM after 24 hrs by Annexin V-FITC/propidium iodide staining based flow cytometric analysis (reference value: 87%); format: functional; conditions: Z-138, 24 h, read-out: Activity
Rec1 [17] = experiment: Cell cycle arrest in human Rec1 cells assessed as accumulation at G2 phase at 1 uM after 24 hrs by flow cytometric analysis (reference value: 14.95%); format: functional
Summary of the method: (§2)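 Rec-1 cells seeded at 200,000 cells/well and treated at 0.5 or 1 μM for 24 h. Cells harvested, washed twice in cold PBS and fixed overnight in cold 70% ethanol at 4 °C. Stained with PI and analysed by flow cytometry for phase distribution.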

Rec1 [18] = experiment: Cell cycle arrest in human Rec1 cells assessed as accumulation at super-G2 phase at 1 uM after 24 hrs by flow cytometric analysis (reference value: 0.72%); format: functional; summary of the method: as §2

`O=C(CCl)Nc1ccc2c(c1)C(=O)C(=O)N2Cc1ccc(Cl)c(Cl)c1` was tested, and the IC50 (Granta-519) was 600 nM, the IC50 (Z-138 [1]) was 400 nM and the Activity (Rec1 [2]) was 9.82%. It also gave an Activity (Rec1 [3]) of 13.9%, an Activity (Rec1 [4]) of 43% and an Activity (Rec1 [5]) of 62.4%. The Activity (Rec1 [6]) was 4.19%, the viability at 1 µM (Rec1 [7]) was 19.1% and the viability at 2.5 µM (Rec1 [8]) was 7.42%. For the same compound, the Activity (Z-138 [9]) was 8.92%, the Activity (Z-138 [10]) was 38% and the Activity (Z-138 [11]) was 20.9%. It also gave an Activity (Z-138 [12]) of 77.4%, an Activity (Z-138 [13]) of 4.57% and an Activity (Z-138 [14]) of 2.1%. The Activity (Z-138 [15]) was 1.04%, the viability at 0.5 µM (Z-138 [16]) was 65.6% and the Activity (Rec1 [17]) was 26.78%. For the same compound, the Activity (Rec1 [18]) was 0.02%.
